{
  "source": "PubChem BioAssay AID2560",
  "about": "(University of Pittsburgh Molecular Library Screening Center, 2010)",
  "system": "hexokinase 1 (Trypanosoma brucei)",
  "assay": "TbHK1 inhibitor retest, confirmation, biochemical, DPI cherry-picked primary actives (AID 2560);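 further: 0% and 100% set by the maximum and minimum signal control wells on each plate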",
  "conditions": "recombinant TbHK1, G6PDH-coupled NADH A340 absorbance; at 10 µM; active compounds read high",
  "outline": "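Assay system: T. brucei hexokinase 1, G6PDH-coupled / Medium: Mg2+, NAD+ and G6PDH coupling mix / Reagent: glucose 0.5 mM plus ATP 0.35 mM / Dosing: one dose, 10 µM / Schedule: enzyme reaction 2 h at room temperature / Technique: NADH absorbance at 340 nm after 50 mM EDTA stop / Replication: duplicate measurements per compound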",
  "note": "Some of the results follow. Unmarked numbers belong to inactive results.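 How the source made its calls: active means inhibition of at least 50% in both of the two screening runs; inconclusive means at least 50% in one run, below 50% in the other; inactive means inhibition below 50% in both runs.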",
  "data": [
    {"smiles": "O=C(CN1C(=O)C2C3C=CC(C3)C2C1=O)NCCc1ccccc1Cl", "note": "(centres undefined)", "values": [
      {"measurement": "inhibition", "value": -0.0219, "unit": "%"}
    ]},
    {"smiles": "CC1(C)CC(=O)C=C(NCCCNC2CCCCC2)C1", "values": [
      {"measurement": "inhibition", "value": 2.17, "unit": "%"}
    ]},
    {"smiles": "COC(=O)C1CCN(CC(N)=O)CC1", "values": [
      {"measurement": "inhibition", "value": 5.76, "unit": "%"}
    ]},
    {"smiles": "COc1cccc(/C=N/Nc2ncc(C(F)(F)F)cc2Cl)c1O", "values": [
      {"measurement": "inhibition", "value": -10.9, "unit": "%"}
    ]}
  ]
}
